Compound activity from PubChem BioAssay.
This is one part of a sample in which hits are shown more often than they occur.
Calb FLC – affects C. albicans growth with fluconazole. C. albicans CaCi-2 (fluconazole-resistant clinical isolate) + fluconazole, Alamar Blue growth, 48 h. growth inhibition, % (test concentration not listed). 0.57% of 300,000 active;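 active = growth inhibition above about 58% in most replicates, limit read from the data, passing the limit was not always enough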;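 also: all wells also contain fluconazole at 8 µg/ml as a sub-toxic cotreatment; 0% = median of DMSO wells and 100% = median of geldanamycin control wells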
T cruzi inh – T. cruzi replication inhibition. AID 1885. T. cruzi beta-gal in NIH3T3, luminescence, 90 h. 1.4% of 300,000 active. inhibition, % (concentration not given with the values);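 active = mean inhibition across valid replicates above about 55%, limit read from the data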;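 also: signal also drops with host cell toxicity which is not excluded here; 0% = plate median of DMSO wells and 100% = zero luminescence signal; higher percent means less beta-gal luminescence so fewer parasites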
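Test system: β-gal T. cruzi (Tulahuen C4) inside NIH/3T3 cells / Quantity: 5,000 cells/well / Measured by: luminescence from GalScreen with 0.05% NP40, read after 60 min / Medium: DMEM plus 2% FBS / Measure: parasite load inhibition, % / Reagent: Tulahuen C4 trypomastigotes, 5000/well / Schedule: co-culture of at least 90 h after 3 h attachment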
NALP1 yeast inh – NALP1 inhibition. inhibition, % at 10 µM. AID 2071. S. cerevisiae NALP1/ASC/caspase-1 growth, X-gal OD620, 72 h. 0.61% of 280,000 active; in the data active = inhibition mostly above about 24%, no sharp cut-off; inactive = mostly below about 32%
NALP3 yeast inh – blocks the NALP3 inflammasome reconstituted in yeast | Yeast reconstituted NLRP3/ASC/caspase-1, beta-gal luminescence, 24 h | inhibition, % at 10 µM | 0.39% of 330,000 active;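 active = inhibition of 50% or more; inactive = inhibition below 50%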;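 also: plate controls were induced DMSO wells for no effect and uninduced yeast grown without galactose for full effect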
PolyA inhibitor – yeast polyadenylation inhibition; S. cerevisiae SKY197-pL101 polyadenylation reporter, beta-gal luminescence; efflux-impaired pdr1/pdr3 knockout yeast; score 100 = 6 SD above DMSO; activity score, % at 12 µM; 0.02% of 300,000 active;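 active = lowest replicate activity score at least 50, where 100 means six control SD above control mean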;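 also: yeast exposed to compound for 9 h at 30 °C; higher score means more reporter readthrough which indicates perturbed polyadenylation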
Lmaj promast – inhibitors of Leishmania major promastigote growth; Leishmania major promastigotes, resazurin fluorescence viability; inhibition, % at 10 µM; 9% of 200,000 active; in the data active = inhibition above about 50%;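 also: promastigotes grown with compound for 44 hours at 28 °C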
* marks the source's active call; other numbers are inactive results; · = no result shown.

SMILES	Calb FLC	T cruzi inh	NALP1 yeast inh	NALP3 yeast inh	PolyA inhibitor	Lmaj promast
O=C(COc1ccc2ccccc2c1)N1CCN(C2CCN(Cc3ccccc3)CC2)CC1	-3.1	52.0	29.1	18.8	-6.0	92.2*
CCOC(=O)C1=C(C)OC(N)=C(C#N)C12C(=O)Nc1ccc(C)cc12 (stereo unspecified)	1.8	2.3	22.1	11.5	·	-4.6
CC12CN3CC(c4ccccc4)(CN(C1)C31CCCCC1)C2=O	14.1	-24.1	13.0	-0.6	8.0	-5.8
CCOc1ccc(CNCCc2ccc3c(c2)OCO3)cc1	-16.3	67.3*	15.8	19.0	10.7	·
CC(C)N1C(=O)NC(=O)C2(Cc3cc([N+](=O)[O-])ccc3N(C)C2c2ccccc2)C1=O (stereo unspecified)	-1.6	0.1	23.2	17.3	-31.6	20.2
C/C=C1/CN2[C@@H]3C4CO[C@@H]3c3c([nH]c5cc(OC)ccc35)[C@@H]2CC14 (stereo partly specified)	-1.5	-6.0	·	-0.5	-12.6	·
COc1ccc(CCNCc2ccncc2)cc1OC	-14.8	-9.1	27.6	20.7	18.0	51.1*
O=C(c1cccc(Cl)c1)C1CCCN(Cc2cccc3cnccc23)C1 (stereo unspecified)	-22.2	41.6	12.4	15.9	-0.2	94.6*
CSc1ncc(CN2CCCC(C(=O)c3cccc(Cl)c3)C2)cn1 (stereo unspecified)	-8.0	29.9	-14.2	9.4	-10.2	82.0*
O=[N+]([O-])c1ccccc1CNCCc1ccc(F)cc1	-14.8	10.2	17.4	8.1	7.5	24.3
COc1cc(/C=C/c2nc3ccccc3c(=O)n2-c2cccc(O)c2)ccc1O	5.4	5.6	·	6.5	60.8*	·
CC(=O)c1ccc(OC(C)C)c(Cc2c(O)[nH]c(=S)[nH]c2=O)c1	6.1	-10.1	7.1	1.4	2.9	-1.8
COc1ccc(C2=NCC(=O)N(CC(=O)NCc3ccco3)c3sc4c(c32)CCCC4)cc1	16.3	11.6	18.2	20.1	-4.0	0.0
O=C1CN(C(=O)CN2CCCCC2)C(c2ccccc2)c2cc(Br)ccc2N1 (stereo unspecified)	-9.5	7.5	-4.1	10.9	8.1	98.3*
N#CC(C#N)=C(N)c1cccnc1	-2.5	-8.5	12.4	12.4	14.9	5.0
O=C(COc1ccc2ccccc2c1)N1CCN(CC2CC3C=CC2C3)CC1 (stereo unspecified)	-8.8	9.1	-1.5	31.8	3.9	57.6*
Cn1nnc(CC[N+](C)(C)C)n1	-2.4	1.1	·	25.5	-11.3	·
Cc1ccc(NP(=O)(Oc2ccccc2F)Oc2ccccc2F)cc1	0.3	14.5	17.6	15.9	-27.8	13.3
CCn1c(O)c(/C=N/NC(=O)c2ccncc2)c(=O)[nH]c1=S	-3.9	-12.6	2.9	14.1	-4.6	99.5*
COCCCn1c(N)c(C(=O)OC(C)COC)c2nc3ccccc3nc21 (stereo unspecified)	-3.3	-7.8	-0.3	2.9	0.4	45.4
CC(C)CN1CCN(Cc2ccc(C(F)(F)F)cc2)CC1CCO (stereo unspecified)	-30.0	9.9	9.9	10.9	7.2	·
O=[N+]([O-])c1ccc(NCCCN2CCOCC2)c2ncccc12	-10.2	10.3	-2.9	24.4	-39.2	86.9*
CCOC(=O)C1=C(C)OC(N)=C(C(=O)OCC)[C@@]12C(=O)N(CC(N)=O)c1ccccc12	-8.7	2.2	4.0	10.3	4.1	1.2
Cc1cccc(-n2c(/C=C/c3ccc([N+](=O)[O-])o3)nc3ccccc3c2=O)c1	-2.2	46.0	27.4	23.0	-101.4	88.0*
c1ccc(CCCN2CCN(CCOC(c3ccccc3)c3ccccc3)CC2)cc1	·	32.9	·	41.6	-2.7	·
SMILES	Calb FLC	T cruzi inh	NALP1 yeast inh	NALP3 yeast inh	PolyA inhibitor	Lmaj promast
NNC(=O)CN1C(=O)CN=C(c2ccccc2)c2cc(Br)ccc21	10.0	-2.1	14.7	1.5	-9.3	·
O=c1[nH]c(=S)n(C2CC2)c(O)c1/C=N/Nc1ccccc1	-21.1	8.8	28.5	20.5	-16.7	88.8*
Cc1ccc(N2C(=O)NC(=O)/C(=C/c3cnn(-c4ccc(C)cc4)c3)C2=O)cc1	-5.5	-0.7	33.7	12.5	3.9	84.7*
Cn1cnnc1Sc1cc(N2CCNCC2)ccc1[N+](=O)[O-]	2.5	8.8	21.9	7.5	2.4	·
CC(=O)O[C@H]1CCC2C3CCC4=CC(=O)CCC4=C3C=C[C@@]21C (stereo partly specified)	12.6	-0.6	28.1	20.2	-17.3	·
COC(=O)C1=C(c2c(C)noc2C)C[C@@H]2CC[C@H]1N2C(=O)NC1CC1	·	·	·	13.1	·	·
